Seven molecules from ChEMBL document CHEMBL1156649, “Benzoic acid derivatives from Piper species and their antiparasitic activity” (J Nat Prod, 2008) can be followed below.

Usually IC50 stands for the concentration that inhibits the measured activity by half. A higher IC50 goes with weaker potency in that assay.

Values after ≈ are worked out from the molar mass of the structure shown.

Holding throughout (type): functional, organism-based
In assay [1] the test system is Leishmania amazonensis. The experiment in a line: Antileishmanial activity against Leishmania amazonensis PH8 promastigotes. In a few lines: (§1)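 Promastigotes grown at 28 °C in stationary culture, seeded at 1 × 10^4 per 100 µL well in RPMI 1640-based Leishmania medium. DMSO-dissolved samples added to give 100 µg/mL final and serial dilutions. IC50 = concentration causing 50% reduction in parasite viability. Pentamidine (10 µg/mL) positive control.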

Assay [2] has as its system Leishmania braziliensis. Description: Antileishmanial activity against Leishmania braziliensis 2903 promastigotes. The method in brief:
as §1

In assay [3] the test system is Leishmania donovani. Description: Antileishmanial activity against Leishmania donovani PP75 promastigotes. The method in brief: as §1
Assay [4] concerns Plasmodium falciparum. The experiment in a line: Antiplasmodial activity against chloroquine-sensitive Plasmodium falciparum F32-Tanzania. The method in brief: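 Culture per Trager and Jensen on glucose-enriched RPMI 1640 with 10% human serum at 37 °C. After 24 h, medium replaced with fresh medium containing compound at 0.1, 1 and 10 µg/mL, then incubated 48 h more. Blood smears on day 3; parasitemia compared with control. IC50 read graphically from concentration versus % inhibition. Chloroquine (0.1 µg/mL) positive control. Triplicate.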

The subject of assay [5] is Trypanosoma cruzi. Description: Antitrypanosomal activity against Trypanosoma cruzi Tulahuen.

As to `COC(=O)c1ccc(O)c(CC=C(C)C)c1`, the IC50 in assay [1] is 74.4 mg/L (≈ 338 µM); in assay [2], 74.4 mg/L (≈ 338 µM); in assay [3], 62.5 mg/L (≈ 284 µM); in assay [4], 2.8 mg/L (≈ 12.7 µM); in assay [5], > 20 mg/L.

`C=C(C)C(O)Cc1cc(C(=O)OC)cc(O)c1O` (racemic): the IC50 in assay [1] was 89.5 mg/L (≈ 355 µM); in assay [2] it was 81.9 mg/L (≈ 325 µM); in assay [3], 81.9 mg/L (≈ 325 µM); in assay [4], > 10 mg/L; in assay [5] it was 16.4 mg/L (≈ 65 µM).

Turning to `C=C(C)C(O)Cc1cc(C(=O)O)cc(CC=C(C)C)c1O` (racemic), the IC50 in assay [1] is 67.6 mg/L (≈ 233 µM); in assay [2], 67.6 mg/L (≈ 233 µM); in assay [3] it was 67.3 mg/L (≈ 232 µM); in assay [4], > 10 mg/L; in assay [5] it was > 20 mg/L.

As for `COC(=O)c1cc(O)c(O)c(CC=C(C)C)c1`, the IC50 was determined as 18.2 mg/L (≈ 77 µM) in assay [1]; 13.8 mg/L (≈ 58.4 µM) in assay [2]; 18.5 mg/L (≈ 78.3 µM) in assay [3]; 4.1 mg/L (≈ 17.4 µM) in assay [4]; 18.5 mg/L (≈ 78.3 µM) in assay [5].

With `CC(C)=CCc1cc(C(=O)O)cc(CC=C(C)C)c1O`, the IC50 in assay [1] was 45.3 mg/L (≈ 165 µM); in assay [2] it was 34.1 mg/L (≈ 124 µM); in assay [3], 40 mg/L (≈ 146 µM); in assay [4] it was > 10 mg/L; in assay [5], > 20 mg/L.

With `COc1c(/C=C/C(C)(C)O)cc(C(=O)O)cc1CC=C(C)C`, the IC50 in assay [1] is > 100 mg/L; in assay [2] it was 78.8 mg/L (≈ 259 µM); in assay [3], > 100 mg/L; in assay [4], > 10 mg/L; in assay [5] it was > 20 mg/L.

With `C=C(C)C(O)Cc1cc(C(=O)OC)ccc1O` (stereo not given), the 50% inhibitory concentration (IC50) was 78.2 mg/L (≈ 331 µM) in assay [1]; 74.4 mg/L (≈ 315 µM) in assay [2]; 86.9 mg/L (≈ 368 µM) in assay [3]; 10 mg/L (≈ 42.3 µM) in assay [4]; 15.6 mg/L (≈ 66 µM) in assay [5].
